One data set has as its system MOLT-4. Nature of the data set: Antiproliferative activity against human MOLT4 cells assessed as reduction in cell viability after 48 hrs by MTT assay. The class given is functional, cell-based. The following applies: MOLT-4, 48 h. In outline: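 Cells kept in RPMI1640 with 10% FBS at 37 °C, 5% CO2. Seeded and grown for 12 h, then exposed to a range of compound concentrations for 48 h. 0.5% MTT added for 4 h, formazan dissolved in DMSO, absorbance read at 570 nm.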
(Tetrazolium dyes change colour on reduction, which living cells bring about.)

For data set [1], the target named is Tyrosine-protein kinase JAK2 (Homo sapiens, UniProt O60674). Briefly: Inhibition of recombinant human JAK2 at 10 uM using Ulight-CAGAGAIETDKEYYTVKD as substrate measured after 60 mins by LANCE assay.
Chain of Tyrosine-protein kinase JAK2 (O60674 whole entry): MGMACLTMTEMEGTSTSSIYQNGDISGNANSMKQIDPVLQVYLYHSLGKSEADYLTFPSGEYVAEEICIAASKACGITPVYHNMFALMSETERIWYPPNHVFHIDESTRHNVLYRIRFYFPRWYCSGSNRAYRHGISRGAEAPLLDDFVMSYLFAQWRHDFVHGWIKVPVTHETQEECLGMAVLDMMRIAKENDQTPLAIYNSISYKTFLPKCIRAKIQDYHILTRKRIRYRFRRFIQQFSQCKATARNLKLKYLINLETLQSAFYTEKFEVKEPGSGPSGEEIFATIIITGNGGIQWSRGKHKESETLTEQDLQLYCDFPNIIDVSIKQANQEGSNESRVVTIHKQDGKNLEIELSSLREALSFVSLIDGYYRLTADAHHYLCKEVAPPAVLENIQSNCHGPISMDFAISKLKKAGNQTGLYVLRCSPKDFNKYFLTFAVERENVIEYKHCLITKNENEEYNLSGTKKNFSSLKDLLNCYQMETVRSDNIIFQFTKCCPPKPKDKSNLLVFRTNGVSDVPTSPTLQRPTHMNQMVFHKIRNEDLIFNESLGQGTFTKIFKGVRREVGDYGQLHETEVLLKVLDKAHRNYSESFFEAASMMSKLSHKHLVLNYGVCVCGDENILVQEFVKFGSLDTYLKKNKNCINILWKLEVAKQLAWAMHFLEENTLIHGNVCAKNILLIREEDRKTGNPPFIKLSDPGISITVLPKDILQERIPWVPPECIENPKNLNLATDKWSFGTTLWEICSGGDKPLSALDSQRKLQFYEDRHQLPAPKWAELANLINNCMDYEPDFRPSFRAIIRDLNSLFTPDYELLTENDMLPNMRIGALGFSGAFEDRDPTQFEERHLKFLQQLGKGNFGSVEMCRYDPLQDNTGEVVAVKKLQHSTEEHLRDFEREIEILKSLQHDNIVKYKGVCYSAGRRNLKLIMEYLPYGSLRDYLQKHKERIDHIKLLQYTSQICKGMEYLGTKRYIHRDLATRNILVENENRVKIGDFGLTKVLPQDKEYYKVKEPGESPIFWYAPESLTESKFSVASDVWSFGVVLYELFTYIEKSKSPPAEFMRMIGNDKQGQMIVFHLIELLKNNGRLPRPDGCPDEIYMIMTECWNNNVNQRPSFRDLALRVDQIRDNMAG
The subject of data set [2] is HEL. Briefly: Induction of apoptosis in HEL cells assessed as late apoptotic cells at 1 uM after 24 hrs by Annexin-V/propidium iodide staining-based flow cytometric analysis (reference value: 0.023%). The format is functional, Homo sapiens. In general terms: A flow cytometer gives signals particle by particle.
In data set [3] the test system is HEL. Briefly: Induction of apoptosis in HEL cells assessed as early apoptotic cells at 1 uM after 24 hrs by Annexin-V/propidium iodide staining-based flow cytometric analysis (reference value: 12.5%). The class given is functional, Homo sapiens.
Data set [4] deals with HEL. Briefly: Induction of apoptosis in HEL cells assessed as viable cells at 1 uM after 24 hrs by Annexin-V/propidium iodide staining-based flow cytometric analysis (reference value: 87.5%). The format is functional, Homo sapiens.
Data set [5] can be described thus: Drug level in BALB/c nu mouse xenografted with HEL cells at 100 mg/kg/day, ip administered for 5 days and measured after 0.5 to 4 hrs by LC-MS/MS analysis. The class given is ADME, organism-based. The following applies: in vivo. The essentials: (§1)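 HEL-xenografted male BALB/c-nu mice dosed IP at 100 mg/kg/day for 5 days. Sacrificed 0.5, 1.0 and 4.0 h after the last dose. Plasma separated and stored at -80 °C. Tumors homogenized in normal saline (5:1 v/w) and sonicated. Samples deproteinized with methanol containing internal standard, centrifuged, diluted in methanol/acetonitrile and recentrifuged.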

In data set [6] the test system is K562. Briefly: Induction of apoptosis in human K562 cells assessed as late apoptotic cells at 1 uM after 24 hrs by Annexin-V/propidium iodide staining-based flow cytometric analysis (reference value: 5.87%). The class given is functional.
The test system of data set [7] is K562. Briefly: Induction of apoptosis in human K562 cells assessed as viable cells at 1 uM after 24 hrs by Annexin-V/propidium iodide staining-based flow cytometric analysis (reference value: 85.7%). The class given is functional.
Data set [8] is described as follows: Toxicity in BALB/c nu mouse xenografted with HEL cells assessed as injury to internal organs at 60 mg/kg/day, ip administered for 16 days and measured post-last dose in presence of ruxolitinib. The class given is organism-based. The conditions noted are these: in vivo, 384 h.
The test system of data set [9] is K562. Nature of the data set: Induction of apoptosis in human K562 cells assessed as necrotic apoptotic cells at 1 uM after 24 hrs by Annexin-V/propidium iodide staining-based flow cytometric analysis (reference value: 0.827%). The format is functional.
The target in data set [10] is T1, Janus Kinase (JAK) (Homo sapiens) (UniProt P52333+P23458+O60674+P29597). Nature of the data set: Inhibition of JAK in human MDA-MB-231 cells assessed as downregulation of p-STAT3-Tyr705 level at 5 uM after 12 hrs by Western blot analysis. In general terms: Immunoblotting shows a protein as a band on a membrane.
The subject of data set [11] is K562. Briefly: Induction of apoptosis in human K562 cells assessed as early apoptotic cells at 1 uM after 24 hrs by Annexin-V/propidium iodide staining-based flow cytometric analysis (reference value: 7.55%). The format is functional.
Data set [12] addresses T1, Janus Kinase (JAK) (Homo sapiens). Nature of the data set: Inhibition of JAK in human MDA-MB-231 cells assessed as decrease in upregulation of p-STAT3-Tyr705 level at 5 uM after 12 hrs in presence of ruxolitinib by Western blot analysis. The class given is cell-based. The essentials: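 MDA-MB-231 cells treated with compound or DMSO for 12 h, then lysed in SDS buffer and cleared by centrifugation. Lysate resolved by SDS-PAGE and transferred to nitrocellulose. Immunoblotted for p-STAT3 (Tyr705), total STAT3, acetyl-α-tubulin and acetyl-histone H3, with GAPDH as loading control. Detection by enhanced chemiluminescence.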

Data set [13] in a line: Toxicity in BALB/c nu mouse xenografted with HEL cells assessed as change in body weight at 60 mg/kg/day, ip administered for 16 days and measured every day during compound dosing in presence of ruxolitinib. The class given is organism-based. The conditions noted are these: in vivo, 384 h.
The test system of data set [14] is HEL. Briefly: Induction of apoptosis in HEL cells assessed as necrotic apoptotic cells at 1 uM after 24 hrs by Annexin-V/propidium iodide staining-based flow cytometric analysis (reference value: 0.011%). The format is functional, Homo sapiens.
A short description of data set [15]: Drug level in tumor of BALB/c nu mouse xenografted with HEL cells at 100 mg/kg/day, ip administered for 5 days and measured 1 hr post-last dose by LC-MS/MS analysis. The class given is ADME, organism-based, Neoplasm. The following applies: in vivo. In outline:
as §1

The test system of data set [16] is K562. Briefly: Synergistic antiproliferative activity against human K562 cells assessed as combination index after 48 hrs in presence of SAHA by MTT assay. The class given is functional.
Data set [17] relates to K562. Nature of the data set: Synergistic antiproliferative activity against human K562 cells assessed as reduction in cell viability after 48 hrs in presence of SAHA by MTT assay. The format is functional, cell-based. The following applies: K562, 48 h.
The next data set concerns Jurkat. Briefly: Antiproliferative activity against human Jurkat cells assessed as reduction in cell viability after 48 hrs by MTT assay. The class given is functional, cell-based.
For data set [18], the system named is HEL. Briefly: Antiproliferative activity against HEL cells harboring JAK2 V617F mutant assessed as reduction in cell viability after 48 hrs by MTT assay. The class given is functional, cell-based. The following applies: Homo sapiens.
The subject of data set [19] is HEL. Nature of the data set: Antitumor activity against HEL cells xenografted in BALB/c nu mouse assessed as tumor growth inhibition at 70 mg/kg/day, ip administered for 16 days and measured every 3 days during compound dosing in presence of SAHA by caliper method relative to control. The class given is functional, Homo sapiens. The conditions noted are these: read-out: TGI. The essentials:
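Male BALB/c-nu mice (5-6 weeks) inoculated subcutaneously in the right flank with 1 × 10^7 HEL cells. Randomized at day 10 (6 per group). Dosed IP daily for 16 days; controls received PBS with 5% DMSO. Tumors measured by caliper every three days (V = ab²/2) and body weight monitored. TGI calculated from final tumor weights versus control.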

Data set [20] can be described thus: Toxicity in BALB/c nu mouse xenografted with HEL cells assessed as change in body weight at 70 mg/kg/day, ip administered for 16 days and measured every day during compound dosing in presence of SAHA. The format is organism-based. The following applies: in vivo, 384 h.
For data set [21], the system named is HEL. Briefly: Synergistic antiproliferative activity against HEL cells harboring JAK2 V617F mutant assessed as combination index after 48 hrs in presence of SAHA by MTT assay. The class given is functional, Homo sapiens.
A short description of data set [22]: Toxicity in BALB/c nu mouse xenografted with HEL cells assessed as injury to internal organs at 70 mg/kg/day, ip administered for 16 days and measured post-last dose in presence of SAHA. The format is organism-based. The conditions noted are these: in vivo, 384 h.
Data set [23] deals with T2, Protein deacetylase HDAC6 (Homo sapiens, UniProt Q9UBN7).
T2 sequence (Q9UBN7 whole entry): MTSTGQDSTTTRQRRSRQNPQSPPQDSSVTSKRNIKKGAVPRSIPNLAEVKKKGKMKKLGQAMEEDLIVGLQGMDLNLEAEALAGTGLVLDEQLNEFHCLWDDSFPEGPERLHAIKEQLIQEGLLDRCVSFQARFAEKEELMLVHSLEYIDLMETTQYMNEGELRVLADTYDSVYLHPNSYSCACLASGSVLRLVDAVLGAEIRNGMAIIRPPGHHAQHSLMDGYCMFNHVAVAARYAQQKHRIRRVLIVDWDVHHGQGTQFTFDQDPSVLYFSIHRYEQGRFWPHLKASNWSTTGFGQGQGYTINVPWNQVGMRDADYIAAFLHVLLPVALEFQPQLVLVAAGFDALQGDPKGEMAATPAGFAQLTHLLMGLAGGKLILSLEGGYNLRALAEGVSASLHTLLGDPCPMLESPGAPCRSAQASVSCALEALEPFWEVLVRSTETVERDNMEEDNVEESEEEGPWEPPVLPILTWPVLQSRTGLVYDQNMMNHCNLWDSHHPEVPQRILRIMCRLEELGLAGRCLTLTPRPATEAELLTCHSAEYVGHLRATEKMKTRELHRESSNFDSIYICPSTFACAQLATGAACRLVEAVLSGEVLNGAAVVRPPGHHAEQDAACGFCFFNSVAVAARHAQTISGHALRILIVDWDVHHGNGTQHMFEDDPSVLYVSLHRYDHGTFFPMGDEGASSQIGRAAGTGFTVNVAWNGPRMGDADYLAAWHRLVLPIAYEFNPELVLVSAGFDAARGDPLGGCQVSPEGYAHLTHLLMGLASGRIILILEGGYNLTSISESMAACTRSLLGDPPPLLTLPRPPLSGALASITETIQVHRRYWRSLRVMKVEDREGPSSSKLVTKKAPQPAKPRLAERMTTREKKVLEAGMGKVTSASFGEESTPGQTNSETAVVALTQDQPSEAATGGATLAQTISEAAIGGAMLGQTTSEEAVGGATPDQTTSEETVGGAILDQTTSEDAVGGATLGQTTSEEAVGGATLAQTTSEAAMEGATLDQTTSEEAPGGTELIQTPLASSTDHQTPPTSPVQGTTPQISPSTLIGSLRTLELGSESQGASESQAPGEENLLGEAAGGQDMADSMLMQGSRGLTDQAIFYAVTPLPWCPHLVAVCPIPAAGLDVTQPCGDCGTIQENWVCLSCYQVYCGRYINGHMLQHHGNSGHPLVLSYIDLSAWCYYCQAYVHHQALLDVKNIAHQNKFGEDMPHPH
Nature of the data set: Inhibition of recombinant human HDAC6 using p53 (379 to 382 residues) derived fluorogenic peptide RHKKAc as substrate.

A further data set has as its target Histone deacetylase 2 (Homo sapiens, UniProt Q92769). The conditions noted are these: A549, at 80 to 400 nM.
For data set [24], the system named is K562. Nature of the data set: Antiproliferative activity against human K562 cells assessed as reduction in cell viability after 48 hrs by MTT assay. The format is functional, cell-based. The following applies: K562, 48 h.
Data set [25] has as its system HEL. Nature of the data set: Antitumor activity against HEL cells xenografted in BALB/c nu mouse assessed as reduction in tumor volume at 100 mg/kg/day, ip administered for 16 days and measured every 3 days during compound dosing by caliper method relative to control. The format is functional, Homo sapiens. The conditions noted are these: read-out: TGI.
Data set [26] relates to HEL. Nature of the data set: Synergistic antiproliferative activity against HEL cells harboring JAK2 V617F mutant assessed as reduction in cell viability after 48 hrs in presence of SAHA by MTT assay. The format is functional, cell-based. The following applies: Homo sapiens.

This note sets out measurements from ChEMBL document CHEMBL4346670, “Discovery of Novel Janus Kinase (JAK) and Histone Deacetylase (HDAC) Dual Inhibitors for the Treatment of Hematological Malignancies” (J Med Chem, 2019).

Activity calls are given as the source filed them. The calls are words filed in the database; no cut-off is given here.

Chain of Histone deacetylase 2 (Q92769 whole entry): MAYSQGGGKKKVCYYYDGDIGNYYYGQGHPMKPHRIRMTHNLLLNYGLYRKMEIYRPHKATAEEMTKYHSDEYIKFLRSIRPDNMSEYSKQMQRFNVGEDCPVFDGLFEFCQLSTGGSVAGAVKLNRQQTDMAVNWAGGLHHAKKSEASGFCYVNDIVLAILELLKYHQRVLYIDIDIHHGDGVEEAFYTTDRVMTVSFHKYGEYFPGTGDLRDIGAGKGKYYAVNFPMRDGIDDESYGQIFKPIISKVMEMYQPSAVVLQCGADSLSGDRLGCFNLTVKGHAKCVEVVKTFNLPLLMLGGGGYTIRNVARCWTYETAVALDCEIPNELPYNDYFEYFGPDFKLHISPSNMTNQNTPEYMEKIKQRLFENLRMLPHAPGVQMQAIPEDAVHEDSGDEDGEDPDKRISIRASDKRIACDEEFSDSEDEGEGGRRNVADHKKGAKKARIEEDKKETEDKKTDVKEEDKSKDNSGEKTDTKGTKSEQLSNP

The term IC50 denotes the concentration that gives 50% inhibition. As to `O=C(CCCCCCC(=O)Nc1ccccc1)NO` [VORINOSTAT], the IC50 in the data set on MOLT-4 stood at 400 nM. Further, the inhibition result in data set [1] was “inactive”. The Activity with HEL [2] is 44.6%; in the data set on HEL [3], 21.3%; in the data set on HEL [4], 32.1%; with K562 [6], 17.3%; in the data set on K562 [7], 67.6%; in [8], “Non-Toxic”. Moreover, the Activity is listed as 0.73% with K562 [9], 14.5% in the data set on K562 [11], “Non-Toxic” in data set [13] and 2% in the data set with HEL [14]. For the same molecule, the Drug uptake entry in [5] was “Active”. Besides, the result in data set [10] was Active. The inhibition result in [12] is “Active”.

In the case of `N#CC[C@H](C1CCCC1)n1cc(-c2ncnc3[nH]ccc23)cn1` [RUXOLITINIB], the IC50 was 15800 nM in the data set on MOLT-4; 1030 nM with K562 [17]; greater than 5000 nM with Jurkat; 18600 nM in the data set on HEL [18]; 15 nM in [23]; 23200 nM in the data set on K562 [24]. In addition, the IC50 in the data set with HEL [26] came to 300 nM. Also, the Drug uptake entry in data set [15] is “Active”. Besides, the figures for the CI in the data set with K562 [16] and with HEL [21] were 0.97 and 0.48, respectively. Moreover, the Activity in the data set on HEL [2] is given as 11.7%; in the data set on HEL [3], 8.08%; in the data set on K562 [6], 15.3%; in data set [20], “Non-Toxic”; with K562 [9] it was 0.248%; in [22], “Non-Toxic”. The Activity was found to be 9.22% with K562 [11] and 0.85% with HEL [14]. Also, the viability at 1 µM is 79.4% in the data set with HEL [4] (Homo sapiens, HEL, 24 h, read-out: Activity) and 75.2% with K562 [7] (Homo sapiens, K562, 24 h, read-out: Activity). Also, the inhibition in vivo at 70 mg/kg/day with HEL [19] came out at 57%. The inhibition entry on Histone deacetylase 2 was “Active”. In the data set on HEL [25], the inhibition in vivo at 100 mg/kg/day came out at 27%.
